Compound activity (PubChem)
RGS4 inh = RGS4 inhibitors, primary screen, cell-based, HEK293 M3R inducible RGS4, calcium flux | Fluo-4 calcium flux; hits give high values; triggered by carbachol at its EC20 | 0.45% of 310,000 active | AID 463165, 2010 | Regulator of G-protein signaling 4 (Homo sapiens), P49798 | B-score at 10 µM;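 active = B-score, a plate-corrected calcium signal, over three deviations above library mean, with baseline fluorescence within five deviations of library mean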;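 also: RGS4 expression induced by doxycycline in cells with stable M3 receptor; B-score is computed from the integrated fluorescence ratio over baseline after carbachol; higher B-score means a larger calcium signal and so more RGS4 inhibition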
Target sequence (P49798 whole entry, looked up): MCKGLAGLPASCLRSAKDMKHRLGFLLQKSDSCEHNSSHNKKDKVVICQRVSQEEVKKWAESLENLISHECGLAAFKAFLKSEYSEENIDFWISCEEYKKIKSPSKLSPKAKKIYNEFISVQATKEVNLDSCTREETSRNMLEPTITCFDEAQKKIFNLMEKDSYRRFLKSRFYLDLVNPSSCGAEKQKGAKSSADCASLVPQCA
MrgX1 PAM = positive allosteric modulators of MrgX1, primary screen, HEK293 cells, Fluo-4 calcium flux; FDSS; hits give high values; B-score at 10 µM; 0.63% of 310,000 active; AID 588675, 2011;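 active = plate-corrected calcium response at least 3 library SD above typical, normal starting fluorescence, not activating the receptor alone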;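 also: compound read alongside a low EC10 to EC30 dose of BAM8-22 agonist; peak minus trough fluorescence over baseline measured at the second addition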
Target sequence (Q96LB2 whole entry, looked up): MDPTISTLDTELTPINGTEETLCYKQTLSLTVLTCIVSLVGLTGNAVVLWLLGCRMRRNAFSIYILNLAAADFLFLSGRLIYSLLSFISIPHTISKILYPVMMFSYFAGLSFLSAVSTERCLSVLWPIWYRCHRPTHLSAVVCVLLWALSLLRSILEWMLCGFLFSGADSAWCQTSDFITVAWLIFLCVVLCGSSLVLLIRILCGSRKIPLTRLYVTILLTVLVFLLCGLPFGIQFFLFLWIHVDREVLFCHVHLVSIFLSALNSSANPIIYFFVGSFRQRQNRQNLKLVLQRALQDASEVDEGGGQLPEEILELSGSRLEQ
RGS4 act = RGS4 potentiators or activators, primary screen, cell-based, HEK293 M3R inducible RGS4, calcium flux; carbachol calcium flux Fluo4; hits give low values; 0.92% of 310,000 active; B-score at 10 µM;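 active = B-score of the integrated calcium signal more than 4 SD below the library mean, with starting fluorescence not abnormally high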;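 also: negative B-score means reduced calcium response which marks RGS4 activation or potentiation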
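Material: Inducible-RGS4 HEK293 cells carrying M3 receptor; also added: carbachol at ECmax as muscarinic agonist stimulus; incubation: compound preincubation 20 min at room temperature before agonist; signal: Fluo4-AM (2 µM) calcium-flux fluorescence, kinetic read; measure: integrated calcium ratio converted to B score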
MrgX1 antagonist = antagonists of human MrgX1 receptor, primary screen, HEK293 cells, Fluo-4 calcium flux; Mas-related G-protein coupled receptor member X1 (Homo sapiens), Q96LB2; 1.3% of 310,000 active; BAM8-22 antagonism; hits give low values; B-score at 10 µM;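 active = calcium-response B-score plate-corrected more than 3 library SD below zero, starting fluorescence within 5 deviations, no agonist response on first addition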;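 also: peak minus trough fluorescence over baseline after final BAM8-22 challenge near maximal dose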
MrgX1 agonist = agonists of human MrgX1 receptor, primary screen, HEK293 cells, Fluo-4 calcium flux | Fluo-4 calcium fluorescence, agonist mode; hits give high values | Mas-related G-protein coupled receptor member X1 (Homo sapiens), Q96LB2 | 0.44% of 310,000 active | B-score at 10 µM;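 active = calcium response B-score plate-corrected fluorescence ratio at least 3 library SD, with starting fluorescence B-score inside 5 SD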
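times = overnight plating, then 30 min 37 °C plus 30 min room-temperature dye loading | assay system = stable human MrgX1 HEK293 cell line | input = fifteen thousand cells per well | signal = kinetic calcium dye fluorescence, Fluo-4 NW | dosing = compound delivered in addition one of three | read-out = B-scored fluorescence response ratio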
RGS4 activ val = reduced carbachol calcium response, RGS4-induced M3R cells, confirmation, RGS4 activator project, cell-based, HEK293 M3R/RGS4 inducible, calcium flux, duplicate; shares compounds with RGS4 act; AID 602282, 2012; 89% of 1,100 active; inhibition, % at 10 µM; carbachol calcium flux Fluo4;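 active = inhibition above 3 SD of the buffer control wells, cut at about 41% in these data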;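 also: signal is the integrated peak-minus-minimum Fluo4 fluorescence over baseline ratio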
M3R Ca counter = counter-screen for RGS4 activators: effect in non-induced cells | shares compounds with RGS4 act | 82% of 1,100 active | HEK293 M3R non-induced RGS4, Fluo4 calcium flux; after carbachol challenge at its EC90 | inhibition, % at 10 µM;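 active = inhibition exceeding 3 SD of buffer-only control wells, cut at about 26% in these data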;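 also: percent drop in integrated peak-minus-baseline over baseline Fluo4 ratio after carbachol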
Each line names hits and unclear results; the compound was inactive in the other large screens (follow-up assays come after a bar, where shown). A selection: hits, their analogues and other compounds. The true share with any hit is near 3.5%.

Cn1ccnc1C1CCCCN1Cc1nc(-c2ccc3c(c2)OCO3)no1 (stereo not given)	RGS4 act -7.8 | RGS4 activ val 86 | M3R Ca counter 62
CCCN1CCc2c(sc(NC(=O)c3ccc(S(=O)(=O)N(C)c4ccccc4)cc3)c2C(=O)NC)C1	RGS4 act -9.5 | RGS4 activ val 84 | M3R Ca counter 52
CC(=O)Nc1ccc(-c2csc(NC(=O)C3=COCCO3)n2)cc1	none
CC(C)(C)c1ccc(OCCCN2CCCC2)cc1	none
CCOc1cc(/C=N/NC(=O)c2cc(-c3cccc(OC)c3)nc3ccccc23)ccc1O	none
CC(NC(=O)c1ccccc1NC(=O)CN1CCc2ccccc2C1)c1ccccc1 (stereo not given)	none
COc1cccc(OCCn2cc(C(=O)c3ccco3)c3ccccc32)c1	RGS4 act -11 | RGS4 activ val 90 | M3R Ca counter 50
O=C(COc1ccccc1)Nc1cccc(-c2nc3ccccc3[nH]2)c1	RGS4 act -8.1 | RGS4 activ val 76 | M3R Ca counter 37
CCOCCN1CCN(c2c(CC)c(C)nc3cc(-c4cc(OC)cc(OC)c4)nn23)CC1	RGS4 act -7.71 | RGS4 activ val 58.5 | M3R Ca counter 30.8
O=C(Nc1ccc(C(=O)O)cc1)Nc1ccc([N+](=O)[O-])cc1	none
Cc1cc(OCCCCCN2CCCC2)ccc1Cl	RGS4 act -9.46 | RGS4 activ val 80.5 | M3R Ca counter 26.8
COC(=O)c1cc(=O)n(CCc2ccccc2F)c(=Nc2ccc(F)c(Cl)c2)s1	none
CC(C)Nc1nnc(SCC(=O)Nc2ccc3c(c2)C(=O)c2ccccc2C3=O)s1	RGS4 act -11 | RGS4 activ val 88 | M3R Ca counter 45
CCOC(=O)c1cc2c(ccn2C)n1Cc1cc(C)ccc1C	RGS4 act -8 | RGS4 activ val 85.0 | M3R Ca counter 30.3
Cc1cc(C(=O)OCc2nnc(-c3ccccc3)o2)c(C)n1-c1ccccc1	RGS4 act -8.9 | RGS4 activ val 94 | M3R Ca counter 85
CN(Cc1ccccc1F)C(=O)CNC(=O)Cc1cccc2ccccc12	none
O=C(NC(=S)Nc1ccccc1N1CCN(C(=O)c2ccccc2)CC1)c1ccccc1F	RGS4 act -8 | RGS4 activ val 68 | M3R Ca counter inactive
CCCOc1ccc(OCCN2CCCC(C)C2)cc1 (stereo not given)	RGS4 act -9.85 | RGS4 activ val 91.5 | M3R Ca counter 50.3
Cc1noc(C)c1COc1ccccc1C(=O)N(C)CC(=O)Nc1ccc(F)cc1	none
CCOc1c(Br)cc(C(=O)N2CCCN(C)CC2)cc1OC	none
COC(=O)c1ccccc1NC(=O)N[C@@H](C)C(=O)OC	none
O=C1NC(=Nc2ccccc2Cl)S/C1=C\c1ccc(C(=O)O)cc1	none
CCN(CC)c1ccc(/C=C(\C#N)C(N)=S)cc1	none
O=C(NCc1ccc2c(c1)OCO2)c1ccc(Br)cc1	none
CCn1c(SCC#N)nc2c(c1=O)C1(CCCC1)Cc1ccccc1-2	RGS4 act -10 | RGS4 activ val 69 | M3R Ca counter 84
COCCn1c(C)cc(C(=O)CSc2nc3nc(C)cc(C)n3n2)c1C	none
O=c1[nH]cc(S(=O)(=O)N2CCOCC2)c(=O)[nH]1	none
NNC(=O)C1=NOC(CNc2ncc(C(F)(F)F)cc2Cl)C1 (stereo not given)	none
Cc1cc(C)c2[nH]c(C)c(CN3CCCCCC3)c(=O)c2c1	RGS4 act -11 | RGS4 activ val 42 | M3R Ca counter 84
COc1ccc(C(=O)/C=C2/C(=O)Nc3ccccc32)c(OC)c1	none
COc1ccc(C(=O)Nc2ccccc2N2CCN(C(=O)c3ccccc3)CC2)cc1Br	RGS4 act -9.4 | RGS4 activ val 64 | M3R Ca counter 26
O=C(c1nnsc1S(=O)(=O)c1ccc(Cl)cc1)N1CCOCC1	none (no result: MrgX1 PAM, MrgX1 antagonist, MrgX1 agonist)
